In ChEMBL document CHEMBL1129282, “High-affinity partial agonist imidazo[1,5-a]quinoxaline amides, carbamates, and ureas at the gamma-aminobutyric acid A/benzodiazepine receptor complex” (J Med Chem, 1996):
pKi: −log10 of the molar value. Calls of active or inactive are those of the source.

Legend:
[1] = biological target: T1, GABA-A receptor; alpha-1/beta-2/gamma-2 (Homo sapiens, UniProt P14867+P18507+P47870); experiment: (§1) Displacement of [3H]Flunitrazepam from GABA-A receptor alpha-1-beta-2-gamma-2 subunits expressed in Sf9 cells; design: species or system insect
T1 sequence (P14867 whole entry): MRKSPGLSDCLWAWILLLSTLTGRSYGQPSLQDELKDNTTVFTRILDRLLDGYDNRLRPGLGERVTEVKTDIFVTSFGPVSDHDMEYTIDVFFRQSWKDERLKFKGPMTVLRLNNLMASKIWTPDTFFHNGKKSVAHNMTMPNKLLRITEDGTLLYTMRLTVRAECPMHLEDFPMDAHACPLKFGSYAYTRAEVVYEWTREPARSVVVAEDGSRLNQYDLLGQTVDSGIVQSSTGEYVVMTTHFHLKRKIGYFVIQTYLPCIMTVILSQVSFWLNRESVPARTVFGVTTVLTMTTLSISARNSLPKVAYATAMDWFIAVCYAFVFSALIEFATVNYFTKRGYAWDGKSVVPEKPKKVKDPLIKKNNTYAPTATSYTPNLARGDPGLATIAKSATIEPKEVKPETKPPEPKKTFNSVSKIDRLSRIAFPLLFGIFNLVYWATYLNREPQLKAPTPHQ
T1 sequence (P47870 whole entry): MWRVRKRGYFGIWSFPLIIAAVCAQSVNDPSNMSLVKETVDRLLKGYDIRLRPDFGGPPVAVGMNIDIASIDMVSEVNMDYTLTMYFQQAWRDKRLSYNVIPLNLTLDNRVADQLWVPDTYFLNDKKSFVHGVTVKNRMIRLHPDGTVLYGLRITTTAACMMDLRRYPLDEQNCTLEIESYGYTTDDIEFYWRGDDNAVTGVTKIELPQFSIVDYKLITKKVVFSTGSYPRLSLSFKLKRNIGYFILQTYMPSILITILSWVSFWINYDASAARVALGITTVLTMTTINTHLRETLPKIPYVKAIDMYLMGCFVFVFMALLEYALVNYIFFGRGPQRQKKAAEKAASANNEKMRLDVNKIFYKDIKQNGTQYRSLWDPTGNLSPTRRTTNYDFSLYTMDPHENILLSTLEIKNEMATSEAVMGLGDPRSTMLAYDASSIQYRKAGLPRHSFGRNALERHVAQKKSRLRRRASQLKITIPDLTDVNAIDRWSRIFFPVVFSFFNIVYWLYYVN
T1 sequence (P18507 whole entry): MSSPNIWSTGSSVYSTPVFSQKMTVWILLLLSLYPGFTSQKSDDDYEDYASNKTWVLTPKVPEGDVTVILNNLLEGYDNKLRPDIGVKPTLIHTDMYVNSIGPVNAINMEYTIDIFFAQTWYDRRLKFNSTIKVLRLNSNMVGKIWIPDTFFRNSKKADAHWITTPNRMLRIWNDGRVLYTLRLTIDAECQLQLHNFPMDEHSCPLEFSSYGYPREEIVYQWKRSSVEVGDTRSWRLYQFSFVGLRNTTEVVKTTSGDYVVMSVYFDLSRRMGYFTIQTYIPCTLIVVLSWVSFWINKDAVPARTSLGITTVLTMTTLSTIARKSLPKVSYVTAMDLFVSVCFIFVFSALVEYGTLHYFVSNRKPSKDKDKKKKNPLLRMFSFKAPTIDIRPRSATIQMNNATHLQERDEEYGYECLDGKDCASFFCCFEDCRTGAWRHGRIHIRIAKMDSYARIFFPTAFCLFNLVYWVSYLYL
Procedure, shortened: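 Equilibrium competition binding on membranes from Sf-9 cells co-infected (MOI 3) with baculoviruses for α1, β2 and γ2 subunits, harvested 60 h postinfection. Assay in normal saline with 6 nM [3H]flunitrazepam, 50 µg membrane protein and varying test ligand concentrations. Incubated 60 min at 4 °C, filtered over glass fiber, washed four times with cold saline, then scintillation counted.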

[2] = biological target: T1, GABA-A receptor; alpha-1/beta-2/gamma-2; experiment: as §1
[3] = biological target: GABA-A receptor; anion channel; experiment: Inhibition of [3H]flunitrazepam binding to GABA-A receptor of rat cortical membranes; type: cell membranes, Membrane
[4] = biological target: T2, GABA A receptor alpha-3/beta-2/gamma-2 (Homo sapiens, UniProt P18507+P34903+P47870); experiment: (§2) Displacement of [3H]flunitrazepam from GABA-A receptor alpha-3-beta-2-gamma-2 subunits expressed in Sf9 cells
T2 sequence (P47870 whole entry): T1 sequence (P47870 whole entry)
T2 sequence (P18507 whole entry): T1 sequence (P18507 whole entry)
T2 sequence (P34903 whole entry): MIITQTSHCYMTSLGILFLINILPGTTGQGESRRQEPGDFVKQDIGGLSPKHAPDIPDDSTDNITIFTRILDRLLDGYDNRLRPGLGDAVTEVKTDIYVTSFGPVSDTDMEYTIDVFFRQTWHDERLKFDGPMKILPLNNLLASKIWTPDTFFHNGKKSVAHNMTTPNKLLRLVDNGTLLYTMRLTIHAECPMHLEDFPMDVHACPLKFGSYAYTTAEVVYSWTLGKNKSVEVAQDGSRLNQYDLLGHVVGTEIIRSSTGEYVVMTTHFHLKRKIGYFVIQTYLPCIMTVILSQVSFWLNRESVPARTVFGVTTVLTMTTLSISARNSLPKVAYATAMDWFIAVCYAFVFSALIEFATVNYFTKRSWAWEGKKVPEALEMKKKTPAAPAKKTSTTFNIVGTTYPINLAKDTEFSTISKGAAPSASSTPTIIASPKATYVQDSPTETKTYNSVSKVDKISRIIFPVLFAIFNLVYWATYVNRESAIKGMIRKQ
Procedure, shortened: (§3)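 Membranes from Sf-9 cells infected (MOI 3) with baculoviruses for α1, α3 or α6 plus β2 and γ2 subunits, harvested 60 h postinfection. Binding in normal saline with 6 nM [3H]flunitrazepam (α1, α3) or [3H]Ro 15-4513 (α6), 50 µg membrane protein, varying test ligand. Incubated 60 min at 4 °C, filtered, scintillation counted.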

Rattus norvegicus [5] = experiment: Antagonistic activity against metrazole-induced clonic convulsions in rat after ip injection; type: functional
Rattus norvegicus [6] = organism: Rattus norvegicus; experiment: In vitro [36Cl]-uptake in rat cerebrocortical synaptoneurosomes; type: functional; design: unit not given here
Procedure, shortened: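 Rat cerebrocortical synaptoneurosomes (1 mg protein) preincubated 5 min at 30 °C, then mixed with medium containing 0.2 µCi Na36Cl/mL, 118 mM NaCl, 5 mM KCl, 1.8 mM MgSO4, 20 mM Hepes/Tris pH 7.0, ± drug (methanol ≤0.4%). Uptake stopped after 5 s with ice-cold buffer, rapid filtration, four washes, radioactivity counted.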

[7] = biological target: GABA-A receptor; anion channel (Rattus norvegicus) (UniProt O09028+P15431+P18506+P18508+P19969+P20236+P23574+P23576+P28471+P28473+P30191+P62813+P63079+P63138+Q91ZM7+Q9ES14); settings: Brain, Brain membranes
[8] = biological target: T1, GABA-A receptor; alpha-1/beta-2/gamma-2; experiment: Displacement of [3H]flunitrazepam from GABA-A receptor alpha-1-beta-2-gamma-2 subunits expressed in Sf9 cells; procedure, shortened: as §3
[9] = biological target: T2, GABA A receptor alpha-3/beta-2/gamma-2; experiment: as §2; remark: listed apart in the source
Procedure, shortened: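 Sf-9 cells were co-infected with baculoviruses for α3, β2 and γ2 subunits at MOI 3 and harvested 60 h postinfection to prepare membranes. Binding used 6 nM [3H]flunitrazepam, 50 µg membrane protein and varying test ligand concentrations in normal saline (NaCl/KCl/MgCl2/CaCl2/Hepes, pH 7.2). Incubation ran 60 min at 4 °C, followed by glass-fibre filtration, four cold-saline washes and scintillation counting.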

Mus musculus [10] = organism: Mus musculus; experiment: Acute electroshock physical dependence activity was evaluated; IA=Inactive; type: functional, organism-based
Procedure, shortened: (§4)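 Male CF-1 mice, 10/group, dosed sc twice daily (0800, and 1600 at twice the 0800 dose) for 3 days. 24 h after last dose, iv flumazenil 2.5 mg/kg in 5% aqueous N,N-dimethylacetamide. Electroshock seizure threshold (MA50) measured 5 min later versus saline-treated, flumazenil-injected controls. Compound scored active if threshold lowered beyond control interval.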

Mus musculus [11] = experiment: Ethanol potentiation activity was measured as loss of righting reflex in male CF-1 mice after oral administration; type: functional
Mus musculus [12] = experiment: Ethanol potentiation activity was measured as loss of traction response in male CF-1 mice after oral administration; type: functional
Mus musculus [13] = experiment: In vivo antagonistic activity against benzodiazepine in mice after ip administration; type: functional
Procedure, shortened: (§5)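 Male CF-1 mice injected ip simultaneously with triazolam 1 mg/kg and test compound starting at […], in 0.25% aqueous methyl cellulose. Loss of traction scored 15 min later. Absence of triazolam effect indicated antagonism; lower doses at 0.5 log intervals then tested to establish ED50.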

[14] = biological target: T3, GABA A receptor alpha-6/beta-2/gamma-2 (Homo sapiens, UniProt P18507+P47870+Q16445); experiment: Displacement of [3H]-Ro-15-4513 from GABA-A receptor alpha-6-beta-2-gamma-2 subunits expressed in Sf9 cells; procedure, shortened: as §3
T3 sequence (Q16445 whole entry, one chain of several): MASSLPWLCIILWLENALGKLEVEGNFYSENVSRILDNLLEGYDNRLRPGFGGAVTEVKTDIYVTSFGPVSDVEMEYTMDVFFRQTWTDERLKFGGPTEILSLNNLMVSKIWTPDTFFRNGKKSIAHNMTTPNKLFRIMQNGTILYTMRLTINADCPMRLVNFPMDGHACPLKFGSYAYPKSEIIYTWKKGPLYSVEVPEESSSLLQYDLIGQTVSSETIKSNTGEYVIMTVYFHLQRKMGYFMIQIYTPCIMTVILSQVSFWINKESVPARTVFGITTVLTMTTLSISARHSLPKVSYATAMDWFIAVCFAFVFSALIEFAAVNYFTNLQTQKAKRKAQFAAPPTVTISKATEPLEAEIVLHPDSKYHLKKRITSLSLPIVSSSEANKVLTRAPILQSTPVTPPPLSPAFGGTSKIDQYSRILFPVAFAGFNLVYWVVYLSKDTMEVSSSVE

Mus musculus [15] = experiment: In vivo antagonistic activity against benzodiazepine in mice; type: functional; procedure, shortened: as §5
Mus musculus [16] = organism: Mus musculus; experiment: Ethanol potentiation was measured against LORR; type: functional
Procedure, shortened: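 Male CF-1 mice given 7.5 mL/kg 50% aqueous ethanol orally with test compound sc simultaneously (in 0.25% aqueous methyl cellulose). After 30 min, scored for loss of traction (hindlimb placement on wire within 10 s) and loss of righting reflex (no righting within 10 s). Six mice/dose; active compounds retested at several doses for ED50.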

Mus musculus [17] = experiment: Acute electroshock physical dependence activity was evaluated; A=Active at 15 mg/Kg; type: functional, organism-based
Mus musculus [18] = organism: Mus musculus; experiment: Acute electroshock physical dependence activity was evaluated; A=Active; type: functional, organism-based; procedure, shortened: as §4
[19] = biological target: GABA-A receptor alpha-1/beta-2/gamma-2 (Homo sapiens); experiment: Binding affinity towards [3H]Fnz in alpha-1-beta-2-gamma-2 subtype was measured
[20] = biological target: T3, GABA A receptor alpha-6/beta-2/gamma-2; experiment: Displacement of [3H]Ro-154513 from GABA-A receptor alpha-6-beta-2-gamma-2 subunits expressed in Sf9 cells; procedure, shortened: as §3

| Structure (SMILES) | pKi [2] | pKi [3] | pKi [4] | ED50 (Rattus norvegicus [5]) [mg/kg] | 36Cl- uptake (Rattus norvegicus [6]) | [35S] TBPS shift [7] | pKi [8] | ED50 (Mus musculus [11]) [mg/kg] | ED50 (Mus musculus [12]) [mg/kg] | ED50 (Mus musculus [13]) [mg/kg] | pKi [14] | also measured |
| --- | --- | --- | --- | --- | --- | --- | --- | --- | --- | --- | --- | --- |
| CCOC(=O)c1ncn2c1CN(C)C(=O)c1cc(N=[N+]=[N-])ccc1-2 [Ro-154513] | – | – | – | – | – | – | – | – | – | – | – | pKi [1]: 7.82 |
| Cc1cccc2c1N(C(=O)N1CCOCC1)Cc1c(-c3noc(C4CC4)n3)ncn1-2 | 8.33 | 8.34 | 7.52 | 5.2 | 0.7 | 0.51 | – | – | – | – | – | – |
| CCNC(=O)N1Cc2c(-c3noc(C4CC4)n3)ncn2-c2ccccc21 | – | 8.46 | – | 5.3 | 0.22 | 0.72 | 8.35 | > 30 | > 30 | > 30 | – | pKi [9]: 7.82; Activity (Mus musculus [10]): inactive |
| CC(C)n1c(=O)c2c(-c3noc(C4CC4)n3)ncn2c2ccccc21 [PANADIPLON] | 8.46 | 8.80 | 8.24 | 1.6 | 0.04 | 0.06 | – | – | 6.6 | – | 6.22 | Activity (Mus musculus [10]): inactive; ED50 (Mus musculus [15]): 1.7 mg/kg; ED50 (Mus musculus [16]): > 30 mg/kg |
| CN1C(=O)CN=C(c2ccccc2)c2cc(Cl)ccc21 [DIAZEPAM] | – | – | – | 0.5 | 1 | – | – | 0.86 | 0.54 | – | < 5.15 | Activity (Mus musculus [17]): Active |
| O=C(N1CCOCC1)N1Cc2c(-c3noc(C4CC4)n3)ncn2-c2ccc(F)cc21 | 9.52 | 9.17 | 9.15 | 6.2 | 1.1 | 0.96 | – | > 30 | 2 | 1 | – | A (Mus musculus [18]): Active |
| O=C(c1ccccc1)N1Cc2c(-c3noc(C4CC4)n3)ncn2-c2ccccc21 | 9.52 | – | – | 42 | – | 0.54 | – | – | – | – | 5.94 | – |
| O=C(N1CCOCC1)N1Cc2c(-c3noc(C4CC4)n3)ncn2-c2cccc(F)c21 | 9.77 | 9.32 | 9.29 | 6.2 | 0.42 | 0.66 | – | – | – | – | 7.89 | Activity (Mus musculus [18]): Active |
| CN(C)C(=O)N1Cc2c(-c3noc(C4CC4)n3)ncn2-c2ccccc21 [PNU-91571] | – | 9.00 | – | 21 | 0.68 | 0.69 | 8.77 | > 30 | 27 | 1 | – | pKi [9]: 8.46; Activity (Mus musculus [10]): inactive |
| CN(C)C(=O)N1Cc2c(-c3noc(C4CC4)n3)ncn2-c2cccc(F)c21 | – | 9.05 | – | 21 | 0.6 | 0.84 | – | > 30 | 3 | 4 | – | Activity (Mus musculus [18]): Active |
| O=C(N1CCOCC1)N1Cc2c(-c3noc(C4CC4)n3)ncn2-c2ccc(Cl)cc21 | – | 8.64 | – | – | 1 | 0.71 | 9.66 | – | – | – | – | pKi [19]: 8.70 |
| CC(=O)N1Cc2c(-c3noc(C4CC4)n3)ncn2-c2ccccc21 | – | – | – | 35 | – | 0.94 | 8.57 | – | – | – | – | pKi [20]: 6.91 |
